Calls of active or inactive are those of the source. No cut-off for these calls is given here.
Experiments:
[1] = test system: Rattus norvegicus; experiment: The compound was tested in vivo for biochemical effect against the changes in different brain area levels of DOPA in reserpinized rat limbic system at does 12.5 uM/kg; Partial effect; type: functional, organism-based
In short: (§1)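 Male Sprague-Dawley rats (200-300 g) pretreated with reserpine 5 mg/kg sc 18 h before. Injection volume 5 mL/kg, test solutions at neutral pH. DOPA and 5-HTP in limbic system, striatum and hemispheres measured by HPLC with electrochemical detection. Dose-response curves from four to six dose levels (n = 4) per brain area.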

[2] = test system: Rattus norvegicus; experiment: The compound was tested in vivo for biochemical effect against the changes in different brain area levels of DOPA in reserpinized rat corpus striatum at dose 12.5 uM/kg; Partial effect; type: functional, organism-based; in short: as §1
[3] = test system: Rattus norvegicus; experiment: The compound was tested in vivo for biochemical effect against the changes in different brain area levels of DOPA in reserpinized rat hemispheres (mainly cortex)at does 12.5 uM/kg; Inactive; type: functional, organism-based; in short: as §1
[4] = target: T1, D(2) dopamine receptor (Rattus norvegicus, UniProt P61169); experiment: In vitro binding affinity against cloned mammalian Dopamine receptor D2 expressed in CHO cells using [3H]U-86170 as radioligand; type: cell-based; conditions: read-out: Ki
T1 sequence (P61169 whole entry): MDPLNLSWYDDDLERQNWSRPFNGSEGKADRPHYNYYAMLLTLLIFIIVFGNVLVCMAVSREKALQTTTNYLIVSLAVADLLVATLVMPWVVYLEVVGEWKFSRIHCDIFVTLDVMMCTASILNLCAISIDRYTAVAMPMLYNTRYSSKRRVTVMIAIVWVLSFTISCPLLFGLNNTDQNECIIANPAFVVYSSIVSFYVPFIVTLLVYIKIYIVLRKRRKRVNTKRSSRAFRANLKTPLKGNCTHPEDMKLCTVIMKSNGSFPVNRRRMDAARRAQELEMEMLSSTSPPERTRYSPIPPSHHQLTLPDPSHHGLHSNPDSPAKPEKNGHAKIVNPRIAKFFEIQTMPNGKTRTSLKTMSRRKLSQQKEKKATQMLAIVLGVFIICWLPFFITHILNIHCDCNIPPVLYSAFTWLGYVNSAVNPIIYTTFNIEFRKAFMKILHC
In short: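 Membranes from CHO cells (20-60 μg protein) in 20 mM HEPES, 10 mM MgSO4, pH 7.4. Nonspecific binding defined with excess haloperidol. 11 concentrations, each in duplicate. Incubated 1 h at room temperature, then filtered and counted. IC50 from a one-site competition fit, converted to Ki by Cheng-Prusoff.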

[5] = test system: Rattus norvegicus; experiment: In vivo changes in different brain area levels of 5-HTP in reserpinized rat corpus striatum.; type: functional
In short: (§2)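 Male Sprague-Dawley rats (200-300 g) pretreated with reserpine 5 mg/kg sc 18 h before. Injection volume 5 mL/kg at neutral pH. Brain-region 5-HTP measured by HPLC with electrochemical detection. Dose-response curves used four to six doses, n = 4.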

[6] = test system: Rattus norvegicus; experiment: The compound was tested in vivo for biochemical effect against the changes in different brain area levels of DOPA in reserpinized rat limbic system at dose 12.5 uM/kg; Partial effect; type: functional, organism-based; in short: as §1
[7] = test system: Rattus norvegicus; experiment: The compound was tested in vivo for biochemical effect against the changes in different brain area levels of DOPA in reserpinized rat corpus striatum at dose 12.5 uM/kg; Inactive; type: functional, organism-based; in short: as §1
[8] = test system: Rattus norvegicus; experiment: In vivo for biochemical effect against brain area levels of 5-HTP in reserpinized rat hemispheres (mainly cortex).; type: functional; in short: as §1
[9] = target: D(3) dopamine receptor (Rattus norvegicus, UniProt P19020); experiment: In vitro binding affinity against cloned mammalian Dopamine receptor D3 expressed in CHO cells by, using [3H]-spiperone as radioligand; type: cell-based; conditions: read-out: Ki
D(3) dopamine receptor, sequence (P19020 whole entry): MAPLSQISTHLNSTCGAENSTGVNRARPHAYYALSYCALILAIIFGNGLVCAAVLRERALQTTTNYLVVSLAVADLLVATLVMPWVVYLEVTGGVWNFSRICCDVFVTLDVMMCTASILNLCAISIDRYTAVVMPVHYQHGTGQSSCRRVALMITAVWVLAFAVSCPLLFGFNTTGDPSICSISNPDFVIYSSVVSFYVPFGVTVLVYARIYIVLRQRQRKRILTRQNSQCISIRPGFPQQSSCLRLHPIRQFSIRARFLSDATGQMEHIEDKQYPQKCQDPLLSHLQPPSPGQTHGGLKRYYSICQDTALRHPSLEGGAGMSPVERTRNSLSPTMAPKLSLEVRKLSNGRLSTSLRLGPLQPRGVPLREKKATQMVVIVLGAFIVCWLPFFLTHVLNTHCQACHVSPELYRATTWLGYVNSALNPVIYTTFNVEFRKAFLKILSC

[10] = test system: Rattus norvegicus; experiment: The compound was tested in vivo for biochemical effect against the changes in different brain area levels of DOPA in reserpinized rat hemispheres (mainly cortex)at dose 12.5 uM/kg; Inactive; type: functional, organism-based
[11] = target: T2, 5-hydroxytryptamine receptor 1B (Homo sapiens, UniProt P28222); experiment: In vitro binding affinity against cloned mammalian 5-hydroxytryptamine 1D receptor beta expressed in CHO cells, by using [3H]5-HT as radioligand; type: cell-based
T2 sequence (P28222 whole entry): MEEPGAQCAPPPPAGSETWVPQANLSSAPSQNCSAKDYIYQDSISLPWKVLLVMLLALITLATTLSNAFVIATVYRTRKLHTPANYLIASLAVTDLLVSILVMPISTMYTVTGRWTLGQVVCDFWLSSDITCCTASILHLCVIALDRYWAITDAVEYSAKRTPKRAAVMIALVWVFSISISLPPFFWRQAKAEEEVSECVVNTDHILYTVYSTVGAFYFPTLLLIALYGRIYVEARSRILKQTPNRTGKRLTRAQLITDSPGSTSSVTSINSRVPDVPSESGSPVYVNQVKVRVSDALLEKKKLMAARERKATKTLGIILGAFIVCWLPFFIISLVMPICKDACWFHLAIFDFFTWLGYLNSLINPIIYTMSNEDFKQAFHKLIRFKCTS
In short: (§3)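 Membranes from CHO cells stably expressing the cloned receptor, made by mechanical disruption in ice-cold Tris/EDTA/EGTA pH 7.4 and differential centrifugation. [3H]serotonin at 1.7 nM in 50 mM Tris, 5 mM MgCl2, 0.1% ascorbic acid, pH 7.4. 11 drug concentrations in duplicate, 1 h at room temperature protected from light, then filtration. Excess serotonin defines nonspecific binding. One-site IC50 fit, Ki by Cheng-Prusoff.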

[12] = test system: Rattus norvegicus; experiment: In vivo changes in different brain area levels of 5-HTP in reserpinized rat limbic system.; type: functional; in short: as §2
[13] = target: 5-hydroxytryptamine receptor 1D (Homo sapiens, UniProt P28221); experiment: In vitro binding affinity against cloned mammalian 5-hydroxytryptamine 1D receptor alpha expressed in CHO cells, by using [3H]5-HT as radioligand; type: cell-based
5-hydroxytryptamine receptor 1D, sequence (P28221 whole entry): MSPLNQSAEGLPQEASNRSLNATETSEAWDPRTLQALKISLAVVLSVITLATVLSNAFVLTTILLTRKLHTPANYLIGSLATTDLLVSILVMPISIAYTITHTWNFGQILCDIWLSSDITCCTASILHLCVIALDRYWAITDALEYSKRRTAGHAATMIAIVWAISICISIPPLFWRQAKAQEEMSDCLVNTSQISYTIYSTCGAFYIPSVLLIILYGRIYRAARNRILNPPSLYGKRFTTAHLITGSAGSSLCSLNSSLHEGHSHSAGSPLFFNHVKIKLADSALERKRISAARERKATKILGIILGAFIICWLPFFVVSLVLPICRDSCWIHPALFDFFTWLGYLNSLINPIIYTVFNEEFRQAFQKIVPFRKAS
In short: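 Competition binding on CHO-cell membranes (20-60 μg protein) in 50 mM Tris, 5 mM MgCl2, 0.1% ascorbic acid, pH 7.4. Nonspecific binding defined with excess serotonin. 11 drug concentrations, each in duplicate. Incubated 1 h at room temperature, protected from light, then filtered and scintillation counted. IC50 taken from a one-site fit; Ki by Cheng-Prusoff.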

[14] = target: T2, 5-hydroxytryptamine receptor 1B; experiment: The compound was tested in vitro for binding affinity against cloned mammalian 5-hydroxytryptamine 1D receptor beta expressed in CHO cells, by using [3H]5-HT as radioligand; type: cell-based; design: concentration or dose not given beside the values; conditions: concentration not given here; in short: as §3
[15] = target: T1, D(2) dopamine receptor; experiment: Binding affinity rat Dopamine receptor D2 expressed in CHO-K1 cells by [3H]U-86170 displacement.; type: cell-based
[16] = target: D(3) dopamine receptor (Rattus norvegicus) (UniProt P19020); experiment: The compound was tested in vitro for binding affinity against cloned mammalian Dopamine receptor D3 expressed in CHO cells by, using [3H]spiperone as radioligand; inactive at 10E-6 M; type: cell-based
D(3) dopamine receptor (Rattus norvegicus), sequence (P19020 whole entry): as the sequence (P19020 whole entry) above

[17] = test system: Rattus norvegicus; experiment: The compound was tested in vivo for biochemical effect against the changes in different brain area levels of DOPA in reserpinized rat corpus striatum at dose 3.1 umol/kg; Partial effect; type: functional, organism-based; in short: as §1
[18] = test system: Rattus norvegicus; experiment: The compound was tested in vivo for biochemical effect against the changes in different brain area levels of DOPA in reserpinized rat limbic system at dose 3.1 umol/kg; Partial effect; type: functional, organism-based; in short: as §1
[19] = test system: Rattus norvegicus; experiment: The compound was tested in vivo for biochemical effect against the changes in different brain area levels of DOPA in reserpinized rat hemispheres (mainly cortex)at dose 3.1 umol/kg; Inactive; type: functional, organism-based; in short: as §1
[20] = test system: Rattus norvegicus; experiment: The compound was tested in vivo for biochemical effect against the changes in different brain area levels of DOPA in reserpinized rat hemispheres (mainly cortex) at dose of 3.1 micro/kg; Inactive; type: functional, organism-based; in short: as §1
[21] = test system: Rattus norvegicus; experiment: The compound was tested in vivo for biochemical effect against the changes in different brain area levels of DOPA in reserpinized rat limbic system at dose 3.1 uM/kg; Inactive; type: functional, organism-based; in short: as §1
[22] = test system: Rattus norvegicus; experiment: The compound was tested in vivo for biochemical effect against the changes in different brain area levels of DOPA in reserpinized rat hemispheres (mainly cortex)at dose 3.1 uM/kg; Inactive; type: functional, organism-based; in short: as §1
[23] = test system: Rattus norvegicus; experiment: The compound was tested in vivo for biochemical effect against the changes in different brain area levels of DOPA in reserpinized rat corpus striatum at dose 3.1 uM/kg; Inactive; type: functional, organism-based; in short: as §1
[24] = test system: Rattus norvegicus; experiment: The compound was tested in vivo for biochemical effect against the changes in different brain area levels of 5-HTP in reserpinized rat hemispheres (mainly cortex)at dose 3.1 uM/kg; inactive; type: functional, organism-based
[25] = test system: Rattus norvegicus; experiment: The compound was tested in vivo for biochemical effect against the changes in different brain area levels of DOPA in reserpinized rat corpus striatum at dose 50 uM/kg; inactive; type: functional, organism-based
[26] = test system: Rattus norvegicus; experiment: The compound was tested in vivo for biochemical effect against the changes in different brain area levels of DOPA in reserpinized rat limbic system at dose 50 uM/kg; inactive; type: functional, organism-based
[27] = test system: Rattus norvegicus; experiment: The compound was tested in vivo for biochemical effect against the changes in different brain area levels of DOPA in reserpinized rat hemispheres (mainly cortex)at dose 3.1 uM/kg; inactive; type: functional, organism-based

SMILES	Ki [9] [nM]	Ki [11] [nM]	Ki [13] [nM]	Ki [15] [nM]	other results
CCCN(CCC)[C@H]1CCc2ccc3[nH]cc(C=O)c3c2C1					ED50 [1]: Weak activity; ED50 [2]: Weak activity; ED50 [3]: inactive
C=CCN(CCC)C1CCc2ccc3[nH]cc(C=O)c3c2C1 (stereo not given)	130	49			Ki [4]: 59 nM; ED50 [5]: 0.16 µmol/kg; ED50 [6]: Weak activity; ED50 [7]: inactive; ED50 [8]: 0.19 µmol/kg; ED50 [10]: inactive; ED50 [12]: 0.19 µmol/kg
CCCN(CCc1cccs1)C1CCc2ccc3[nH]ccc3c2C1 (stereo not given)	5.5		13	5.5	inhibition [14]: < 45%
O=Cc1c[nH]c2ccc3c(c12)CC(N1CCCCCC1)CC3 (stereo not given)					Ki [4]: > 1000 nM
c1cc2c3c(ccc2[nH]1)CCC(N1CCCCCC1)C3 (stereo not given)			340	100	inhibition [14]: < 45%; inhibition [16]: < 45%
CCCN(CCC)[C@@H]1CCc2ccc3[nH]cc(C=O)c3c2C1					ED50 [17]: Weak activity; ED50 [18]: Weak activity; ED50 [19]: inactive
CCCN(CCC)[C@H]1CCc2ccc3[nH]ccc3c2C1					ED50 [20]: inactive
CCCN(CCCCN1C(=O)CC(C)(C)CC1=O)C1CCc2ccc3[nH]ccc3c2C1 (stereo not given)	29	224	26	15	
CCCN(CCC)C1CCc2ccc3[nH]ccc3c2C1 (stereo not given)			39		
CCCN(CC1CC1)C1CCc2ccc3[nH]cc(C=O)c3c2C1 (stereo not given)	164	196	24		ED50 [5]: 0.33 µmol/kg; ED50 [21]: inactive; ED50 [22]: inactive; ED50 [8]: 0.34 µmol/kg; ED50 [12]: 0.23 µmol/kg; ED50 [23]: inactive
CCCN(CCCOc1cccc(Cl)c1)C1CCc2ccc3[nH]ccc3c2C1 (stereo not given)	20	243	13	15	
CN(C)[C@@H]1CCc2ccc3[nH]ccc3c2C1	270	228			
CN(C)C1CCc2ccc3[nH]ccc3c2C1 (stereo not given)	383	270			
CCCN(CCCc1ccccc1OC)C1CCc2ccc3[nH]cc(C=O)c3c2C1 (stereo not given)	84	11	3.4		Ki [4]: 14 nM
c1ccc(CCCNCC2CCc3ccc4[nH]ccc4c3C2)cc1 (stereo not given)	199	228	63	32	ED50 [24]: inactive; ED50 [5]: 34 µmol/kg; ED50 [25]: inactive; ED50 [26]: inactive; ED50 [27]: inactive
